Assay results: paper PMC7323501 (Inorganic chemistry, 2019)
Where two headings read alike, the source gives them in different places.

Tests used:
[1] = cited from earlier work
[2] = previously shown; cited from earlier work
[3] = CCA assay: copper/ascorbate redox cycling, hydroxyl radical production; settings: 1 equiv (10 μM) vs copper(II) 10 μM, ascorbate 300 μM, CCA 100 μM, pH 7.4
In short: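 Cu(II)/ascorbate hydroxyl-radical model in PBS (pH 7.4) with Desferal (1 μM); CuSO4 in water. Addition order is buffer, CCA (100 μM), Desferal, test compound (0.5 equiv = 5 μM or 1 equiv = 10 μM), Cu(II) (10 μM), then ascorbate (300 μM). The read-out is 7-hydroxy-CCA fluorescence (λex 395 nm, λem 450 nm). Triplicate.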

[4] = DPPH radical scavenging assay; settings: 1–1500 μM, MeOH, 30 min, n = 3
In short: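 Test compound stocks (5 mM, MeOH) were diluted and mixed 1:1 with DPPH stock (150 μM in MeOH), giving final compound 1–1500 μM. Plates were incubated 30 min in the dark at room temperature and read at 516 nm. BHT served as reference antioxidant, and DPPH plus MeOH as the control. Each concentration was run in triplicate, with results normalised to control as % DPPH quenched.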

HT-22 cells = experiment: Cytoprotection against H2O2 in HT-22 cells, WST-8 assay; format: cell-based, mouse; settings: then 600 μM H2O2 4 h
In short: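 HT-22 cells were pretreated with or without test compound (0.1–100 μM) for 24 h, then exposed to 600 μM H2O2 for 4 h. Viability was read by WST-8 reduction (2 h incubation, A450). Values are mean ± SD, n = 6, and significance was tested against the H2O2-only group.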

Nrf2 = Nrf2 expression by Western blot in HT-22 cells; format: cell-based, mouse; settings: HT-22, 1 μM, 24 h
Nrf2 pathway = settings: human blood–brain barrier CMEC/D3 cells; cited from earlier work

## c1cc2nc(c1)CNCCNCCNC2 [L1]
[1]; I = 0.15 M NaCl, T = 298 K
  log K1^H: 11.37
  log K2^H: 8.22
  log K3^H: 1.61
  pI: >11.37
[2]
  DPPH^• radical scavenging activity: lack of radical scavenging activity

## CCN(CC)Cc1cccc(CN(CC)CC)n1 [2,6-bis[(diethylamino)methyl]pyridine]
[3]
  inhibition of CCA conversion to fluorescent hydroxy-CCA: failed to give any indication of the prevention of copper redox cycling

## Cc1cc(C(C)(C)C)c(O)c(C(C)(C)C)c1 [BHT, 2,6-Di-tert-butyl-4-methylphenol, reference compound]
[4]
  DPPH^• radical scavenging response: rapid decrease in the DPPH^• absorbance band

## C1CNCCNCCNCCN1 [cyclen, reference compound]
[1]; I = 0.15 M NaClO4
  log K1^H: 10.66
  log K2^H: 9.69
  log K3^H: 1.41
  pI: > 10.66

## Oc1cc2nc(c1)CNCCNCCNC2 [L2]
[4]
  DPPH^• radical scavenging response: strong response
ABTS radical reactivity
  reactivity with ABTS: little to no reactivity
HT-22 cells; HT-22, 1 μM pretreatment 24 h, mean ± SD, n = 6
  cell viability after H2O2: 70.1 ± 9.8%
HT-22 cells; HT-22, 0.1, 10 and 100 μM pretreatment 24 h
  cell viability after H2O2: did not improve the cell viability
Nrf2
  expression level of Nrf2: significantly increase the expression level of Nrf2
[1]; I = 0.15 M NaCl, T = 298 K
  log K1^H: 11.56
  log K2^H: 9.05
  log K3^H: 5.45
  log K4^H: 1.68
  pI: 10.31
Nrf2 pathway
  Nrf2 pathway activation: could activate the Nrf2 pathway
